# Assay results pooled from the literature.
# Lines come from different studies, so protocols differ.
# mraY: mraY (Staphylococcus aureus, UniProt Q2FZ93)
# TOP2A: DNA topoisomerase 2-alpha (TOP2A, Homo sapiens, UniProt P11388)
# TNKS2: Poly [ADP-ribose] polymerase tankyrase-2 (TNKS2, Homo sapiens, UniProt Q9H2K2)
# FLT3 ITD: Receptor-type tyrosine-protein kinase FLT3 (FLT3, Homo sapiens, UniProt P36888, ITD)
SMILES,target,assay,IC50 [nM]
CCCCCCC#Cc1cncc(-c2nnc(SCc3cc([N+](=O)[O-])cc([N+](=O)[O-])c3)n2CCCN)c1,mraY,"enzyme activity, inhibitor",25000
Fc1ccccc1Nc1nc(-c2ccncc2)nc2c1CNCC2,TOP2A,"enzyme activity, inhibitor",4500
Cc1n[nH]c2ccc3nc(-c4ccc(C(=O)NCCN(C)C)cc4)c4c(c3c12)CCCCC4,"Receptor-type tyrosine-protein kinase FLT3 (FLT3, Homo sapiens, UniProt P36888, D835Y)","enzyme activity, inhibitor",34
CCCCCCC#Cc1cncc(-c2nnc(SCc3cc([N+](=O)[O-])cc([N+](=O)[O-])c3)n2C2CCNCC2)c1,mraY,"enzyme activity, inhibitor",~100000
CC(C)(O)c1ccc(-c2nc3cc(NC(=O)c4ccc(-c5ccccc5)cc4)ccc3c(=O)[nH]2)cc1,TNKS2,"enzyme activity, inhibitor",35
CN(C)CCNC(=O)c1ccc(-c2nc3ccc4[nH]ncc4c3c3c2CCCCC3)cn1,FLT3 ITD,"enzyme activity, inhibitor",420
CC(C)(O)c1ccc(-c2nc3cc(NC(=O)c4cnc(Oc5ccccc5)nc4)ccc3c(=O)[nH]2)cc1,TNKS2,"enzyme activity, inhibitor",7.96
CN(C)CCNC(=O)c1ccc(-c2nc3ccc4[nH]ncc4c3c3c2CCC3)cc1,FLT3 ITD,"enzyme activity, inhibitor",659
CNC(=O)c1ccc(C(=O)Nc2ccc3c(=O)[nH]c(-c4ccc(C(C)(C)O)cc4)nc3c2)cc1,TNKS2,"enzyme activity, inhibitor",30.4
Cc1cc2c(cc1C)N[C@H](c1ccccc1)[C@@H](O)C(=O)N2,"Aurora kinase C (AURKC, Homo sapiens, UniProt Q9UQB9)","enzyme activity, inhibitor, ELISA",211
Fc1cccc(Nc2nc(-c3ccncc3)nc3c2CNCC3)c1,TOP2A,"enzyme activity, inhibitor",25000
Cc1cc(-c2ccccc2)nnc1NCCN1CCOCC1,"5-hydroxytryptamine receptor 2B (HTR2B, Homo sapiens, UniProt P41595)","calcium signal, antagonist",6200
CN(C)CCNC(=O)c1ccc(-c2nc3ccc4[nH]ncc4c3c3c2CCCCC3)cc1,"Receptor-type tyrosine-protein kinase FLT3 (FLT3, Homo sapiens, UniProt P36888)","enzyme activity, inhibitor",48
COc1cccc(Nc2nc(-c3ccncc3)nc3c2CNCC3)c1,TOP2A,"enzyme activity, inhibitor",120000
CNC(=O)[C@H](Cc1c[nH]c2ccccc12)NC(=O)[C@@H](CC(=O)NO)CC(C)C,"Stromelysin-1 (MMP3, Homo sapiens, UniProt P08254)","enzyme activity, inhibitor",12.5
